# Test results: publication PMC3911823 (The FEBS journal, 2011)
# Changes are numbered by the printed parent chain. “Also recorded” adds a separate entry of the source.
# Columns and labels:
# P450 2B4 L437A [1] = molecular target: T1, P450 2B4 L437A (Oryctolagus cuniculus, UniProt P00178, L437A); test: Inhibition of 7-EFC O-deethylation by imidazole inhibitors; type: biochemical, rabbit (Oryctolagus cuniculus)
# T1 sequence (P00178 with tags, fused parts or gaps L437A limits assumed): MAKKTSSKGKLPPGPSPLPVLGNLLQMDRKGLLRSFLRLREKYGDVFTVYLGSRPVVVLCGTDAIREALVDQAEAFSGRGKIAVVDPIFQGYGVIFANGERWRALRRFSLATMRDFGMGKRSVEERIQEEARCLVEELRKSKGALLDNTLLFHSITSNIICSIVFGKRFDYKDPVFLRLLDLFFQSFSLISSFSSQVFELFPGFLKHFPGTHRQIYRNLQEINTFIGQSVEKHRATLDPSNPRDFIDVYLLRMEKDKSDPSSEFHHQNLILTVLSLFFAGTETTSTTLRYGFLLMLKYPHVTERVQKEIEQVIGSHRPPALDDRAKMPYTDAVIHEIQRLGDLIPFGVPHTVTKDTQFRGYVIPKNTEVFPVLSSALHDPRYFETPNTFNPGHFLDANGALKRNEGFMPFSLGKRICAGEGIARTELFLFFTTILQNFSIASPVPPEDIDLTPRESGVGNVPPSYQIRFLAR
# P450 2B4 H172F = molecular target: T2, P450 2B4 H172F (Oryctolagus cuniculus, UniProt P00178, H172F); test: Spectral binding titration of imidazole ligands; parameters: species or system rabbit (Oryctolagus cuniculus); conditions: 2B4 H172F versus wild type
# T2 sequence (P00178 with tags, fused parts or gaps H172F limits assumed): T1 sequence (P00178 with tags, fused parts or gaps L437A limits assumed) with H153F, A418L
# How it was run: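 Protein was the His-tagged 2B4dH construct (single mutants or wild type), expressed in TOPP3 cells and Ni-NTA purified. Spectra 350–700 nm recorded after serial 5 μl additions of 100 μM 4-CPI or bifonazole. Ks came from a tight-binding equation fit, and the 4-CPI/bifonazole Ks ratio was calculated.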
# P450 2B4 wild type = molecular target: T3, P450 2B4 wild type (Oryctolagus cuniculus, UniProt P00178); test: Inhibition of 7-EFC O-deethylation by imidazole inhibitors; type: biochemical, rabbit (Oryctolagus cuniculus)
# T3 sequence (P00178 with tags, fused parts or gaps limits assumed): T1 sequence (P00178 with tags, fused parts or gaps L437A limits assumed) with A418L
# P450 2B4 H172A = molecular target: T4, P450 2B4 H172A (Oryctolagus cuniculus, UniProt P00178, H172A); type: biochemical, rabbit (Oryctolagus cuniculus)
# T4 sequence (P00178 with tags, fused parts or gaps H172A limits assumed): T1 sequence (P00178 with tags, fused parts or gaps L437A limits assumed) with H153A, A418L
# P450 2B4 L437A [2] = molecular target: T1, P450 2B4 L437A; type: biochemical, rabbit (Oryctolagus cuniculus)
# P450 2B4 E474D = molecular target: T5, P450 2B4 E474D (Oryctolagus cuniculus, UniProt P00178, E474D); type: biochemical, rabbit (Oryctolagus cuniculus)
# T5 sequence (P00178 with tags, fused parts or gaps E474D limits assumed): T1 sequence (P00178 with tags, fused parts or gaps L437A limits assumed) with A418L, E455D
IC50 (P450 2B4 L437A [1]) [nM],"Ratio 4-CPI IC50/Bifonazole IC50 (P450 2B4 L437A [1]; 2B4 L437A, 50 μM 7-EFC as substrate)",change in the ratio of 4-CPI Ks to bifonazole Ks (P450 2B4 H172F),IC50 (P450 2B4 wild type) [nM],"Ratio 4-CPI IC50/Bifonazole IC50 (P450 2B4 wild type; 2B4 WT, 50 μM 7-EFC as substrate)",decrease (change) in kcat versus wild type (P450 2B4 H172A),kcat (P450 2B4 H172A) [s⁻¹],kcat/S50 (P450 2B4 H172A),S50 (P450 2B4 H172A; Hill equation) [µM],kcat (P450 2B4 L437A [2]) [s⁻¹],kcat/S50 (P450 2B4 L437A [2]),decrease (change) in kcat versus wild type (P450 2B4 E474D),kcat (P450 2B4 E474D) [s⁻¹],kcat/S50 (P450 2B4 E474D),S50 (P450 2B4 E474D; Hill equation) [µM],Compound,substrate turnover (activity) (P450 2B4 L437A [2])
970,3.88,greater than 9 fold,40,0.04,,,,,,,,,,,"Clc1ccc(-c2c[nH]cn2)cc1 [4-CPI, 4-(4-chlorophenyl)imidazole]",
,,,,,~ 19 fold,0.0067 ± 0.0017,0.08,5.0 ± 0.8,0,0,~ 2.5 fold,0.0517 ± 0.0033,0.5,6.2 ± 0.7,"O=c1ccc2nc3ccc(OCc4ccccc4)cc3oc-2c1 [7-BR, 7-benzyloxyresorufin]",did not turn over; also recorded: no activity
